In brackets after ≈: the same amount, converted by molar mass. Starred links: 1 amine or outer side, 2 acyl side, 3 side chain; linkers in the order of their positions; H or OH if unused. Positions of bridges follow the written chain, without caps; N, C: chain ends. Non-standard residues stand in square brackets, D forms with d. Residues, ends and D or L forms follow the SMILES beside them. *: point of attachment. hTyr(3S-OH,4S-OH,3'-OSO3H) = N[C@H](C(=O)O)[C@H](O)[C@@H](O)c1ccc(O)c(OS(=O)(=O)O)c1; Orn(4R-OH,5R-OH) = O=C([C@H](C[C@@H](O)[C@@H](O)N[*:3])N[*:1])[*:2]; Pro(3S-OH,4S-Me) = C[C@H]1CN[C@H](C(=O)O)[C@H]1O; X1 = CCCCCOc1ccc(-c2cc(-c3ccc(C(=O)*)cc3)no2)cc1; Gln(3R-OH) = NC(=O)C[C@@H](O)[C@H](N)C(=O)O; Hyp = O=C(O)[C@@H]1C[C@@H](O)CN1
Key:
Format in all cases: functional
[1] = system: Candida albicans; assay: Antifungal activity against Candida albicans ATCC 24433 after 48 hrs by broth microdilution method; details: ATCC 24433, 48 h
Procedure, shortened: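 CLSI M27-A2 (yeasts) or M38-A (A. fumigatus) broth microdilution in RPMI 1640 buffered to pH 7.0 with 0.165 M MOPS. Final inocula were 0.65–2.5 × 10^3 CFU/ml for yeasts and 0.87–3.8 × 10^4 CFU/ml for filamentous fungi. Incubation was at 35°C for about 48 h (72 h for C. neoformans). MIC was the lowest concentration giving a prominent (~50%) turbidity drop versus growth control; amphotericin B required complete inhibition.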

[2] = system: Candida albicans; assay: Antifungal activity against Candida albicans ATCC 90028 after 48 hrs by broth microdilution method; details: ATCC 90028, 48 h
Procedure, shortened: (§1)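 CLSI M27-A2 (yeasts) / M38-A (moulds) broth microdilution in RPMI 1640 buffered to pH 7.0 with 0.165 M MOPS. Malassezia furfur got the same medium supplemented with glucose, bile salts, glycerol, glycerol monostearate and Tween 20. Final inoculum 0.65 × 10^3–2.5 × 10^3 CFU/ml for yeasts and 0.87 × 10^4–3.8 × 10^4 CFU/ml for filamentous fungi. Incubation at 35°C except M. racemosus and F. solani, which were held at 30°C.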

[3] = system: Candida dubliniensis; assay: Antifungal activity against Candida dubliniensis ATCC MYA-577 after 48 hrs by broth microdilution method; details: ATCC MYA-577, 48 h; procedure, shortened: as §1
[4] = system: Pichia kudriavzevii; assay: Antifungal activity against Candida krusei IFO 0584 after 48 hrs by broth microdilution method; details: IFO 0584, 48 h; procedure, shortened: as §1
[5] = system: Cryptococcus neoformans; assay: Antifungal activity against Cryptococcus neoformans ATCC 90113 after 72 hrs by broth microdilution method; details: ATCC 90113, 72 h; procedure, shortened: as §1
[6] = system: Malassezia furfur; assay: Antifungal activity against Malassezia furfur NBRC 0656 after 48 hrs by broth microdilution method; details: NBRC 0656, 48 h; procedure, shortened: as §1
[7] = system: Saccharomyces cerevisiae; assay: Antifungal activity against Saccharomyces cerevisiae ATCC 24657 after 48 hrs by broth microdilution method; details: ATCC 24657, 48 h; procedure, shortened: as §1
[8] = system: Trichosporon asahii; assay: Antifungal activity against Trichosporon asahii JCM 2466 after 48 hrs by broth microdilution method; details: JCM 2466, 48 h; procedure, shortened: as §1
[9] = system: Aspergillus flavus; assay: Antifungal activity against Aspergillus flavus NBRC 6343 after 48 hrs by broth microdilution method; details: NBRC 6343, 48 h; procedure, shortened: as §1
[10] = system: Aspergillus fumigatus; assay: Antifungal activity against Aspergillus fumigatus IFM 46895 after 48 hrs by broth microdilution method; details: IFM 46895, 48 h; procedure, shortened: as §1
[11] = system: Aspergillus fumigatus; assay: Antifungal activity against Aspergillus fumigatus IFM 49895 after 48 hrs by broth microdilution method; details: IFM 49895, 48 h; procedure, shortened: as §1
[12] = system: Aspergillus fumigatus; assay: Antifungal activity against Aspergillus fumigatus TIMM 0063 after 48 hrs by broth microdilution method; details: TIMM 0063, 48 h; procedure, shortened: as §1
[13] = system: Aspergillus nidulans; assay: Antifungal activity against Aspergillus nidulans NBRC 33017 after 48 hrs by broth microdilution method; details: NBRC 33017, 48 h; procedure, shortened: as §1
[14] = system: Fusarium solani; assay: Antifungal activity against Fusarium solani IFO 31093 after 48 hrs by broth microdilution method; details: IFO 31093, 48 h; procedure, shortened: as §1
[15] = system: Mucor racemosus; assay: Antifungal activity against Mucor racemosus NBRC5403 after 24 hrs by broth microdilution method; details: NBRC5403, 24 h
[16] = system: Candida albicans; assay: Antifungal activity against Candida albicans ATCC 64124 after 47 hrs by broth microdilution method; details: ATCC 64124, 47 h
Procedure, shortened: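 Fluconazole-resistant or susceptible-dose-dependent ATCC C. albicans strains were tested by CLSI M27-A2 broth microdilution in RPMI 1640–0.165 M MOPS, pH 7.0, with a final inoculum of 1.1–1.5 × 10^3 CFU/ml at 35°C for about 47 h. MIC was the lowest concentration with a prominent (~50%) turbidity decrease relative to growth control; amphotericin B was read at complete inhibition.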

[17] = system: Candida albicans; assay: Antifungal activity against Candida albicans ATCC 64550 after 47 hrs by broth microdilution method; details: ATCC 64550, 47 h
Procedure, shortened: (§2)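 Fluconazole-resistant or susceptible-dose-dependent C. albicans ATCC strains were tested by broth microdilution in RPMI 1640-MOPS. Inoculum was 1.1 × 10^3–1.5 × 10^3 CFU/ml, with incubation at 35°C for about 47 h. Yeast MIC was read as about 50% turbidity decrease relative to growth control, except amphotericin B, read at complete inhibition.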

[18] = system: Candida albicans; assay: Antifungal activity against Candida albicans ATCC MYA-2732 after 47 hrs by broth microdilution method; details: ATCC MYA-2732, 47 h; procedure, shortened: as §2
[19] = system: Meyerozyma guilliermondii; assay: Antifungal activity against Candida guilliermondii clinical isolates after 48 hrs by broth microdilution method
Procedure, shortened: (§3)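 Clinical isolates from Japanese hospitals or culture collections were tested by broth microdilution in RPMI 1640-MOPS. Inoculum was 0.57 × 10^3–2.5 × 10^3 CFU/ml for yeasts and 0.4 × 10^4–3.3 × 10^4 CFU/ml for filamentous fungi. Incubation was at 35°C for about 48 h, or 72 h where footnoted. Results were summarised as MIC range, MIC50 and MIC90.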

[20] = system: Pichia kudriavzevii; assay: Antifungal activity against Candida krusei clinical isolates after 48 hrs by broth microdilution method
Procedure, shortened: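 Japanese hospital Candida isolates were tested by CLSI M27-A2 broth microdilution in RPMI 1640–MOPS, pH 7.0, with inocula of 0.57–2.5 × 10^3 CFU/ml at 35°C for about 48 h. Inocula came from 24-h potato dextrose agar cultures. MIC was the lowest concentration with about 50% turbidity reduction versus growth control (complete inhibition for amphotericin B). Range, MIC50 and MIC90 were reported.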

[21] = system: Candida tropicalis; assay: Antifungal activity against Candida tropicalis clinical isolates after 48 hrs by broth microdilution method; procedure, shortened: as §3
[22] = system: Aspergillus fumigatus; assay: Antifungal activity against Aspergillus fumigatus clinical isolates after 48 hrs by broth microdilution method; procedure, shortened: as §3
[23] = system: Aspergillus fumigatus; assay: Antifungal activity against Aspergillus fumigatus IFM 46895 infected ICR mouse after 6 days; details: IFM 46895, 144 h
Procedure, shortened: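 Male ICR mice, 4 weeks old and SPF, were made neutropenic with intraperitoneal cyclophosphamide. The schedule was 200 mg/kg on day −3 (day −4 for Cryptococcus) plus 100 mg/kg on day +1. Infection was by tail-vein injection of 0.2 ml suspension: C. albicans 3.0 × 10^4, C. neoformans 9.1 × 10^4, A. fumigatus conidia 8.4 × 10^4 CFU/mouse. Drugs were given subcutaneously once daily for 7 days from 2 h post-infection; controls received saline. Groups had 8–10 mice.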

## C[C@@H]1[C@H](O)[C@@H](C)/C=C/C=C/C=C/C=C/C=C/C=C/C=C/[C@H](O[C@@H]2O[C@H](C)[C@@H](O)[C@H](N)[C@@H]2O)C[C@@H]2O[C@](O)(C[C@@H](O)C[C@@H](O)[C@H](O)CC[C@@H](O)C[C@@H](O)CC(=O)O[C@H]1C)C[C@H](O)[C@H]2C(=O)O [AMPHOTERICIN B]
[1]
  MFC: 1 µg/mL (≈ 1.08 µM)
  MIC: 1 µg/mL (≈ 1.08 µM)
[2]
  MFC: 1 µg/mL (≈ 1.08 µM)
  MIC: 1 µg/mL (≈ 1.08 µM)
[3]
  MFC: 2 µg/mL (≈ 2.16 µM)
  MIC: 1 µg/mL (≈ 1.08 µM)
[4]
  MFC: 2 µg/mL (≈ 2.16 µM)
  MIC: 2 µg/mL (≈ 2.16 µM)
[5]
  MFC: 2 µg/mL (≈ 2.16 µM)
  MIC: 2 µg/mL (≈ 2.16 µM)
[6]
  MFC: 64 µg/mL (≈ 69.3 µM)
  MIC: 0.5 µg/mL (≈ 0.541 µM)
[7]
  MFC: 2 µg/mL (≈ 2.16 µM)
  MIC: 1 µg/mL (≈ 1.08 µM)
[8]
  MFC: 4 µg/mL (≈ 4.33 µM)
  MIC: 2 µg/mL (≈ 2.16 µM)
[9]
  MFC: 2 µg/mL (≈ 2.16 µM)
  MIC: 2 µg/mL (≈ 2.16 µM)
[10]
  MFC: 2 µg/mL (≈ 2.16 µM)
  MIC: 2 µg/mL (≈ 2.16 µM)
[11]
  MFC: 2 µg/mL (≈ 2.16 µM)
  MIC: 2 µg/mL (≈ 2.16 µM)
[12]
  MFC: 2 µg/mL (≈ 2.16 µM)
  MIC: 2 µg/mL (≈ 2.16 µM)
[13]
  MFC: 2 µg/mL (≈ 2.16 µM)
  MIC: 2 µg/mL (≈ 2.16 µM)
[14]
  MFC: 2 µg/mL (≈ 2.16 µM)
  MIC: 2 µg/mL (≈ 2.16 µM)
[15]
  MFC: 2 µg/mL (≈ 2.16 µM)
  MIC: 1 µg/mL (≈ 1.08 µM)
[16]
  MIC: 2 µg/mL (≈ 2.16 µM)
[17]
  MIC: 1 µg/mL (≈ 1.08 µM)
[18]
  MIC: 2 µg/mL (≈ 2.16 µM)
[19]
  MIC50: 1 µg/mL (≈ 1.08 µM)
  MIC90: 1 µg/mL (≈ 1.08 µM)
[20]
  MIC: 2 µg/mL (≈ 2.16 µM)
  MIC50: 2 µg/mL (≈ 2.16 µM)
  MIC90: 2 µg/mL (≈ 2.16 µM)
[21]
  MIC: 1 µg/mL (≈ 1.08 µM)
  MIC50: 1 µg/mL (≈ 1.08 µM)
  MIC90: 2 µg/mL (≈ 2.16 µM)
[22]
  MIC50: 2 µg/mL (≈ 2.16 µM)
  MIC90: 2 µg/mL (≈ 2.16 µM)
[23]
  ED50: 0.289 mg/kg

## CCCCCOc1ccc(-c2cc(-c3ccc(C(=O)N[C@H]4C[C@@H](O)[C@@H](O)NC(=O)[C@@H]5[C@@H](O)[C@@H](C)CN5C(=O)[C@H]([C@H](O)CC(N)=O)NC(=O)[C@H]([C@H](O)[C@@H](O)c5ccc(O)c(OS(=O)(=O)O)c5)NC(=O)[C@@H]5C[C@@H](O)CN5C(=O)[C@H]([C@@H](C)O)NC4=O)cc3)no2)cc1 [MICAFUNGIN] (X1-[Orn(4R-OH,5R-OH)]T[Hyp][hTyr(3S-OH,4S-OH,3'-OSO3H)][Gln(3R-OH)][Pro(3S-OH,4S-Me)]; lactam 1-C)
[1]
  MFC: 0.25 µg/mL (≈ 0.197 µM)
  MIC: 0.0313 µg/mL (≈ 0.0246 µM)
[2]
  MFC: 0.125 µg/mL (≈ 0.0984 µM)
  MIC: 0.0313 µg/mL (≈ 0.0246 µM)
[3]
  MFC: 8 µg/mL (≈ 6.3 µM)
  MIC: 0.125 µg/mL (≈ 0.0984 µM)
[4]
  MFC: 0.25 µg/mL (≈ 0.197 µM)
  MIC: 0.125 µg/mL (≈ 0.0984 µM)
[5]
  MFC: > 64 µg/mL
  MIC: > 64 µg/mL
[6]
  MFC: > 64 µg/mL
  MIC: > 64 µg/mL
[7]
  MFC: 1 µg/mL (≈ 0.787 µM)
  MIC: 0.5 µg/mL (≈ 0.394 µM)
[8]
  MFC: > 64 µg/mL
  MIC: > 64 µg/mL
[9]
  MFC: > 64 µg/mL
  MIC: 0.0625 µg/mL (≈ 0.0492 µM)
[10]
  MFC: > 64 µg/mL
  MIC: 0.0313 µg/mL (≈ 0.0246 µM)
[11]
  MFC: > 64 µg/mL
  MIC: 0.0313 µg/mL (≈ 0.0246 µM)
[12]
  MFC: > 64 µg/mL
  MIC: 0.0156 µg/mL (≈ 0.0123 µM)
[13]
  MFC: > 64 µg/mL
  MIC: 0.0313 µg/mL (≈ 0.0246 µM)
[14]
  MFC: > 64 µg/mL
  MIC: > 64 µg/mL
[15]
  MFC: > 64 µg/mL
  MIC: 32 µg/mL (≈ 25.2 µM)
[16]
  MIC: 0.0625 µg/mL (≈ 0.0492 µM)
[17]
  MIC: 0.0625 µg/mL (≈ 0.0492 µM)
[18]
  MIC: 0.125 µg/mL (≈ 0.0984 µM)
[19]
  MIC50: 1 µg/mL (≈ 0.787 µM)
  MIC90: 1 µg/mL (≈ 0.787 µM)
[20]
  MIC50: 0.5 µg/mL (≈ 0.394 µM)
  MIC90: 0.5 µg/mL (≈ 0.394 µM)
[21]
  MIC: 0.0625 µg/mL (≈ 0.0492 µM)
  MIC50: 0.0625 µg/mL (≈ 0.0492 µM)
  MIC90: 0.125 µg/mL (≈ 0.0984 µM)
[22]
  MIC: 0.0313 µg/mL (≈ 0.0246 µM)
  MIC50: 0.0313 µg/mL (≈ 0.0246 µM)
  MIC90: 0.0313 µg/mL (≈ 0.0246 µM)
[23]
  ED50: 0.699 mg/kg

— ChEMBL document CHEMBL1255303, “In vitro and in vivo antifungal activities of T-2307, a novel arylamidine” (2008)
